From PubChem BioAssay
In the library only some 0.62% were active in any assay of this set; here they are far more common.
Mdm2 ligase inh: blocks human Mdm2 ubiquitin ligase activity | Q00987 | cell-based MDM2 ubiquitination luciferase reporter, 2 h; 0 = plate control, 100 = twice control, blank-subtracted | signal enhancement, % at 5 µM | 210,000 compounds, 0.11% hits | AID 1230;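 active = signal enhancement of 30% or more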;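 also: luminescence tracks abundance of the self-degrading MDM2-luciferase fusion protein; higher signal means inhibition of MDM2 E3 ligase activity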
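System: stable MDM2–luciferase fusion reporter cells / Input: 2000 cells seeded into each well / Schedule: 4 h settle plus 2 h compound, 37 °C / Compound: single-point 5 µM / Buffer or medium: cells held in DMEM / Benchmarks: control and blank well means / Evaluation: percent signal gain over controls, blank-subtracted / Measured by: luciferase luminescence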
Rad51 HR inh: blocks human Rad51 in homologous recombination; inhibition, % at 10 µM; Q06609; AID 1385; hRad51 DNA strand exchange, fluorescence dequenching; 200,000 compounds, 0.085% hits;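 active = inhibition above 40% at the single screening dose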;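 also: 0% = DMSO control wells and 100% = blanks with heterologous ssDNA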
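Read-out basis: percent inhibition relative to plate controls and blanks / Assay system: human Rad51 nucleoprotein filaments preassembled on unlabelled ssDNA / Timing: filaments 15 min 37 °C, then compound 30 min / Control set: per-plate controls and blanks / Technique: fluorescence dequenching at 485/520 nm / Compound: 10 µM final, single point / Also added: Fluorescein- and BHQ1-tagged 47-mer duplex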
Arbovirus anti: arbovirus infection inhibition; 200,000 compounds, 0.37% hits; inhibition, % at 10 µM; arbovirus infection cell-based antiviral screen; in the data active = inhibition above about 30%
ABCB1 inh: blocks JC-1 efflux by human ABCB1 transporter | P08183 | CCRF-Adr cells, flow cytometry | inhibition, % at 6.6 µM | 190,000 compounds, 0.067% hits | AID 1326; in the data active = inhibition above about 40%;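 also: 0% = vehicle and 100% = reference inhibitor; higher value means more JC-1 retained so stronger ABCB1 efflux block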
ABCG2 inh: blocks JC-1 efflux by human ABCG2 transporter; IgMXP3 cells, flow cytometry; inhibition, % at 6.6 µM; 190,000 compounds, 0.1% hits;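 active = inhibition above 80%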;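 also: 0% = DMSO and 100% = nicardipine control wells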
Target sequence (Q9UNQ0 whole entry, looked up): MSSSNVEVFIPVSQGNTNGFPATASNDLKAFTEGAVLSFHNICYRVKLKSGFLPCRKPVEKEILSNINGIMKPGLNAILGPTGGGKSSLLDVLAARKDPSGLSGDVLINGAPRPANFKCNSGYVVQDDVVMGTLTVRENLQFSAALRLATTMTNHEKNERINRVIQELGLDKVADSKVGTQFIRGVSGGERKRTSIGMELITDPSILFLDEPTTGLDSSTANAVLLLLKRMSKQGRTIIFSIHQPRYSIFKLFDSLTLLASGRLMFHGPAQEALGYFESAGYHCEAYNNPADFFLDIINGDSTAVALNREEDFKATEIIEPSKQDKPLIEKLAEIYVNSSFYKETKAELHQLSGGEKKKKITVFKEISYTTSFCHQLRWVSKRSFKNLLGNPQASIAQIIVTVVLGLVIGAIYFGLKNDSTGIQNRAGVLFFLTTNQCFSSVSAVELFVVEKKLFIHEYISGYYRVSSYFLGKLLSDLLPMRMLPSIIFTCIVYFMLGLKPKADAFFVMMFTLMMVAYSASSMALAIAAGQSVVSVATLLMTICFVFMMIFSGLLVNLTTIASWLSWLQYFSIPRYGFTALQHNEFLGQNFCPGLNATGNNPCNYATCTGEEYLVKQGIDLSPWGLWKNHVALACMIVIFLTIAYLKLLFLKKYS
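Test system: ABCG2 IgMXP3 and barcoded ABCB1 CCRF-Adr cell mix; Schedule: cells with compound and JC-1, 10 min at 25 °C, rotating, no wash; Technique: flow cytometry of retained JC-1 fluorescence; Measure: % inhibition of efflux relative to nicardipine and DMSO; Controls: nicardipine high and DMSO low controls.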
Starred values were filed as active, the others as inactive; i = inactive; nt = not tested or not shown.

SMILES	Mdm2 ligase inh	Rad51 HR inh	Arbovirus anti	ABCB1 inh	ABCG2 inh
CC(C)CC(O)C1CCN(C(=O)CCc2nnc(-c3ccccc3)o2)CC1 (configuration not stated)	0	1	2	0	2
Cc1ccc(NC(=S)C2=C(O)c3ccccc3N(C)S2(=O)=O)cc1	-5	-1	8	0	1
O=C1c2ccccc2N2C(=O)c3ccccc3[C@H]2N1c1ccccc1	-13	9	30*	1	2
N=C1/C(=C/c2coc3ccccc3c2=O)C(=O)N=C2SC(c3ccco3)=NN12	-25	nt	nt	nt	nt
Cc1ccc2cc3c(N)[nH]nc3nc2c1	-17	-4	-6	-1	-1
O=C(CSc1nnc(Cc2ccccc2)o1)N1CCc2ccccc21	-88	85*	-3	-1	16
CC(C)C(NC(N)=O)C(=O)NC1CCCCC1 (configuration not stated)	-18	-5	5	1	6
O=C(CCC1CCCN(Cc2ccc3c(c2)CCO3)C1)NCc1ccc(F)c(F)c1 (configuration not stated)	-5	3	-3	0	1
COc1cccc2c1C(=O)c1c(O)c3c(c(O)c1C2=O)C[C@@](O)(C(=O)CO)C[C@@H]3O[C@H]1C[C@H](N)[C@@H](O)[C@H](C)O1	nt	74*	nt	nt	nt
O=C1S/C(=C\c2ccc(N3CCOCC3)o2)C(=O)N1Cc1ccc(F)cc1	-10	i	-35	8	107*
CC1CCN(C(=O)CSc2nnc(-c3cccnc3)n2C2CCCCC2)CC1	-2	-11	0	0	9
Cc1nn(Cc2c(Cl)cccc2Cl)c(Cl)c1/C=N/NC(=O)c1cccnc1	7	5	-3	1	5
COc1cc(/C=c2\sc3nc(-c4ccncc4)nn3c2=O)ccc1OC(C)=O	-10	nt	-1	-1	36
CN(CC(O)Cn1c2ccccc2c2ccccc21)S(C)(=O)=O (configuration not stated)	2	-4	2	0	1
CN(C)c1ccc(/C=C/c2ccc3c4ccccc4ccc3[n+]2-c2ccccc2)cc1	-21	51*	-33	0	0
c1ccc(-c2cnn3c(-c4ccccc4)c(-c4ccccc4)nc3n2)cc1	-14	i	4	43*	172*
COc1ccc(NS(=O)(=O)c2ccc(C(=O)N3CCN(Cc4ccccc4)CC3)cc2)cc1	-4	-1	10	0	0
CS(=O)(=O)N(CC(O)Cn1c2ccccc2c2ccccc21)c1ccccc1 (configuration not stated)	-11	0	42*	0	2
CC(=O)NC1C(=O)N=C(SCc2ccccc2)NC1=O (configuration not stated)	-9	-6	-1	nt	nt
COc1ccc(C2C=C(c3ccc(Cl)cc3)Nc3nc(NC(C)=O)nn32)cc1 (configuration not stated)	-8	nt	9	0	3
Cc1cc([N+](=O)[O-])ccc1NC(=O)c1cncc(Br)c1	-4	nt	3	1	19
CCOC(=O)C1=Nc2ccccc2C1=[N+]=[N-]	-3	-4	45*	0	0
N#Cc1c(-c2ccco2)nc(SCC(=O)Nc2ccc(S(N)(=O)=O)cc2)[nH]c1=O	-5	nt	32*	3	9
CCNc1nc(SCCOc2ccc(C)cc2)nc(N(C)C)n1	-8	-7	-3	1	4
COc1cc(C2Nc3ccc4ncccc4c3C3=C2C(=O)CCC3)cc(OC)c1OC (configuration not stated)	5	-7	-9	0	0
SMILES	Mdm2 ligase inh	Rad51 HR inh	Arbovirus anti	ABCB1 inh	ABCG2 inh
COC(Cn1cc(C)c(=O)[nH]c1=O)OC	42*	4	10	0	3
CC(C)(C)c1ccc(OCCC(=O)Nc2cccc(S(=O)(=O)N3CCCCC3)c2)cc1	-6	nt	0	0	1
CCOC(=O)c1c(-c2ccc(C)c(C)c2)csc1NC(=O)C1CC=CCC1C(=O)O (configuration not stated)	-17	nt	41*	0	2
Cc1ccc(/C=C(\CCC(=O)O)c2nc3ccccc3s2)cc1[N+](=O)[O-]	4	13	23	-1	-1
COc1ccc(-n2c(Cc3cccn3C)nnc2SCC(=O)Nc2cccc(NC(C)=O)c2)cc1	-6	3	1	-5	-6
COC(=O)c1nc(N)sc1-c1ccccc1	8	76*	0	-6	-7
CCOC(=O)c1ccc(N2C(=O)C(C)=C(C)C2=O)cc1	-16	0	-10	1	3
O=C(NCc1cccnc1)NC1CC(=O)N(c2ccc3c(c2)OCCO3)C1 (configuration not stated)	-2	3	19	0	1
C=CCOC(=O)C1=C[C@H](c2ccc(Br)cc2)C[C@H](OCc2ccc(CO)cc2)O1	nt	-5	nt	nt	nt
Cc1cc(C)cc(N(CCC#N)C(=O)CSc2nc3nc(C)cc(C)n3n2)c1	-15	-2	2	1	10
COc1ccc(C(=O)O)cc1NC(=S)NC(=O)c1ccc(-c2ccc(Cl)cc2)o1	-9	-61	50*	-1	-3
COCCN1C(=O)/C(=C/c2ccc(Oc3ccc([N+](=O)[O-])cn3)c(OC)c2)SC1=Nc1ccccc1	13	-8	32*	1	1
O=C(CSc1nnc(NC(=O)c2c(F)cccc2F)s1)Nc1ccc(F)cc1	-6	7	37*	0	1
O=C(COC(=O)CNC(=O)c1cccc([N+](=O)[O-])c1)NCc1ccco1	-16	-9	0	1	3
Cc1ccc(C=C2C(Cl)=C(Cl)C(Cl)=C2Cl)cc1	49*	-3	nt	nt	nt
CCCOC(=O)c1ccc(O)c(OC)c1	45*	-6	0	0	5
COc1ccc(OC)c(NC(=O)c2cc(-c3ccc(C)cc3O)n[nH]2)c1	-10	1	31*	-1	-2
O=C(OCc1ccccc1)N1CCCC1/C=C/CN1CCOCC1 (configuration not stated)	-21	-6	11	0	1
CCn1cc(C(=O)NCc2ccccc2OC)c(=O)c2cc(S(=O)(=O)N(C)C)ccc21	37*	6	-7	1	3
Cc1ccc(N2C(=O)C3CC(c4ccccc4)=C4C5C=CC(C6C(=O)N(c7ccc(C)cc7)C(=O)C56)C4C3C2=O)cc1 (configuration not stated)	-4	7	33*	0	-1
COc1cc2c(=O)n(CCCC(=O)NCC3CCCO3)c(=O)n(CC(=O)c3ccc(F)cc3)c2cc1OC (configuration not stated)	5	-1	5	1	7
O=[N+]([O-])c1cccc(P(=O)(O)c2cccc([N+](=O)[O-])c2)c1	-1	14	nt	nt	nt
COc1ccc(OC)c(N(CC(=O)N2CCN(c3cc(Cl)ccc3C)CC2)S(C)(=O)=O)c1	2	-4	41*	3	8
COc1ccc(NC(=O)Nc2ccc(F)cc2F)cc1	-12	5	1	0	15
CCCCN(C(=O)Cc1cccc(F)c1)c1c(N)n(CCC)c(=O)[nH]c1=O	-11	3	5	1	7
CCOC(=O)c1ccc(N2C(=O)C3C(/C=C/c4ccccc4)OC4(C(=O)c5ccccc5C4=O)C3C2=O)cc1 (configuration not stated)	-11	-4	73*	1	12
